The record followed here is ChEMBL document CHEMBL1135879 (J Med Chem, 2002).

Assay [1] deals with T1, Amine oxidase [flavin-containing] A (Bos taurus, UniProt P21398).
T1 sequence (P21398 whole entry): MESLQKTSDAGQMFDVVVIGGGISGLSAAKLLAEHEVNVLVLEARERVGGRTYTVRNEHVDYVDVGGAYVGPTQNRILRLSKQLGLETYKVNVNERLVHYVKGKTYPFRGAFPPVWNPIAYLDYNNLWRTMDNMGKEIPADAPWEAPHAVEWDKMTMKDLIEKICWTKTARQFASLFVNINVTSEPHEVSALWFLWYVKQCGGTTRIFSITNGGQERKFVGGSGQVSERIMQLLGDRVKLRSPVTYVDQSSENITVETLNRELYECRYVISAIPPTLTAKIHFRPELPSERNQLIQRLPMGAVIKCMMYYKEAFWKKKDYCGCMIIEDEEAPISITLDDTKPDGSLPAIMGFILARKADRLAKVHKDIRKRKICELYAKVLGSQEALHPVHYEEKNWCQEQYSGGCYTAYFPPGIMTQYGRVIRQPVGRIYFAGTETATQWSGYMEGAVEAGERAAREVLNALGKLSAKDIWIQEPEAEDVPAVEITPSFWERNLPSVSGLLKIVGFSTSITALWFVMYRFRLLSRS
Briefly: Inhibition of bovine brain mitochondrial Monoamine oxidase A (MAO-A) compared to toloxatone. The method, boiled down:
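Bovine brain mitochondria were isolated by the Basford method. To isolate MAO-A, fractions were preincubated 30 min at 38 °C with 1 μM L-deprenyl. Inhibitors in DMSO were preincubated 30 min, then kynuramine substrate was added, with 30 min further incubation. Product was read fluorimetrically and Ki values derived.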

For assay [2], the target named is T2, Amine oxidase [flavin-containing] B (Bos taurus, UniProt P56560).
T2 sequence (P56560 whole entry): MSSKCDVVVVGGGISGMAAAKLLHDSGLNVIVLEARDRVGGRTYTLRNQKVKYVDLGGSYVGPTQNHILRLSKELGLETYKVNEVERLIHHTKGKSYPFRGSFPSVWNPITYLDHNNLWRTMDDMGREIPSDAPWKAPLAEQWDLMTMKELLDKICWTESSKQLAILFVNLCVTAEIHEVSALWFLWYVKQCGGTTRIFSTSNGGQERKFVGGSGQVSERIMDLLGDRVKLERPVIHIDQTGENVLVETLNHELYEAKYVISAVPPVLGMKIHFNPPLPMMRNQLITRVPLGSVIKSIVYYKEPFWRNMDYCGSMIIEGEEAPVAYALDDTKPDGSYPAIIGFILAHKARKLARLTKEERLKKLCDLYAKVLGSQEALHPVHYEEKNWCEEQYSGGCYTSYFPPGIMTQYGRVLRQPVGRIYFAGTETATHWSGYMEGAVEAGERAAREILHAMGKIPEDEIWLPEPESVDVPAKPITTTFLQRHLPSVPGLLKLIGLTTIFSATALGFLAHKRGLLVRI
Briefly: Inhibition of bovine brain mitochondrial Monoamine oxidase B (MAO-B) compared to toloxatone. The method, boiled down:
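Bovine brain mitochondrial fractions were isolated by the Basford method. To leave MAO-B activity, fractions were preincubated 30 min at 38 °C with 1 μM clorgyline. Inhibitors in DMSO were preincubated 30 min before kynuramine was added, then incubated 30 min more. Fluorimetric read-out was used and Ki values determined.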

pKi: −log10 of the molar value.

One may read the pKi as −log10 of the Ki, conventionally taken in molar units. As to `O=C1O[C@@H](CO)CN1n1cccc1.O=C1O[C@H](CO)CN1n1cccc1`, the results for the pKi in assay [1] and in assay [2] were 6.57 and 5.70, respectively.
As to `[N-]=[N+]=NC[C@H]1CN(n2cccc2)C(=O)O1`, the negative logarithm of the Ki (pKi) in assay [1] was 6.70; in assay [2] it was 3.70.
In the case of `COC[C@@H]1CN(c2ccc(OCC[C@H](O)C(F)(F)F)cc2)C(=O)O1` [(R/R)BEFLOXATONE], the negative logarithm of the Ki (pKi) in assay [1] was 8.60; in assay [2], 6.66.
For `O=C1O[C@@H](CO)CN1n1cccc1`, the pKi in assay [1] is 7.05; in assay [2] it was 5.05.
In the case of `COC[C@@H]1CN(n2cccc2)C(=O)O1`, the pKi in assay [1] is 6.00; in assay [2], 4.64.
Turning to `NC[C@H]1CN(n2cccc2)C(=O)O1`, the negative-log Ki (pKi) was 4.28 in assay [1] and 5.36 in assay [2].
With `COC[C@H]1CN(n2cccc2)C(=O)O1`, the pKi in assay [1] was 8.31; in assay [2], 4.30.
In the same order, the values of `O=C1O[C@H](CO)CN1n1cccc1` are 5.92 and 5.70.
In the same order, the values of `[N-]=[N+]=NC[C@@H]1CN(n2cccc2)C(=O)O1` are 5.60 and 4.62.
The like results for `CN(C)C[C@H]1CN(n2cccc2)C(=O)O1` were, in that order, 4.40 and 3.85.
In the case of `NC[C@@H]1CN(n2cccc2)C(=O)O1`, the pKi was 5.92 in assay [1] and 4.47 in assay [2].
